Data taken from ChEMBL document CHEMBL3421612, “Identification of an anti-inflammatory derivative with anti-cancer potential: The impact of each of its structural components on inflammatory responses in macrophages and bladder cancer cells” (2015).
Calls of active or inactive are those of the source. The rule behind the calls is not given here.

Assays:
MB49-I [1] = assay: (§1) Antiinflammatory activity against mouse MB49-I cells assessed as inhibition of IFN-gamma/TNFalpha-NO production pretreated at 10 uM after 24 hrs by Griess reaction relative to vehicle treated control; type: functional
Summary of the method: (§2)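 Cells seeded at 25 × 10³ per well, pretreated 3 h with test agents, washed twice with 10% FBS RPMI-1640, then stimulated 24 h with IFNγ plus TNFα. NO was quantified as nitrite using the Griess reaction (sulfanilic acid diazotization coupled to N-(1-naphthyl)ethylenediamine), absorbance at 548 nm, compared with cytokine-only control cells.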

MB49-I [2] = assay: (§3) Antiinflammatory activity against mouse MB49-I cells assessed as inhibition of IFN-gamma/TNFalpha-NO production pretreated at 50 uM after 24 hrs by Griess reaction relative to vehicle treated control; type: functional; summary of the method: as §2
THP-1 [3] = assay: Reduction in IFN-gamma-induced STAT1 phosphorylation in human THP1 cells assessed as fold decrease at 10 uM after 30 mins by densitometric analysis relative to vehicle treated control; type: functional; conditions: THP-1, 0.5 h
Summary of the method: (§4)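 PMA-differentiated THP1 macrophages at 750 × 10³ cells/mL were pretreated 30 min with DMSO or compound at 10 or 50 μM, washed, then harvested immediately or after 30 min of 50 U/mL IFNγ (pSTAT1) or 25 ng/mL IL6 (pSTAT3). Lysates were run on reducing SDS-PAGE and immunoblotted for pSTAT1/pSTAT3, with blots reprobed for total STAT; phosphorylation was expressed as fold induction.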

THP-1 [4] = assay: Reduction in IFN-gamma-induced STAT1 phosphorylation in human THP1 cells assessed as fold decrease at 50 uM after 30 mins by densitometric analysis relative to vehicle treated control; type: functional; conditions: THP-1, 0.5 h; summary of the method: as §4
THP-1 [5] = assay: Reduction in IL6-induced STAT3 phosphorylation in human THP1 cells assessed as fold decrease at 10 uM after 30 mins by densitometric analysis relative to vehicle treated control; type: functional; conditions: THP-1, 0.5 h; summary of the method: as §4
THP-1 [6] = assay: Reduction in IL6-induced STAT3 phosphorylation in human THP1 cells assessed as fold decrease at 50 uM after 30 mins by densitometric analysis relative to vehicle treated control; type: functional; conditions: THP-1, 0.5 h; summary of the method: as §4
[7] = Reduction in IFN-gamma-induced CD40 expression in human THP1 cells assessed as fold decrease pretreated at 25 uM after 48 hrs by flow cytometry relative to vehicle treated control; type: functional, cell-based; conditions: THP-1
Summary of the method: (§5)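 PMA-differentiated GFP-THP1 macrophages at 750 × 10⁴ cells/mL were pretreated 3 h with DMSO or compound, then left untreated or stimulated 48 h with 50 U/mL IFNγ. Surface CD40 and MHC-II were quantified by flow cytometry as fold change versus resting cells.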

[8] = Reduction in IFN-gamma-induced MHC2 expression in human THP1 cells assessed as fold decrease pretreated at 25 uM after 48 hrs by flow cytometry relative to vehicle treated control; type: functional, cell-based; conditions: THP-1; summary of the method: as §5
J774.A1 [9] = assay: Reduction in IFN-gamma/TNFalpha-induced NO production in mouse J774A.1 cells pretreated at 10 uM measured for 24 hrs by Griess reaction relative to vehicle treated control; type: functional; summary of the method: as §2
J774.A1 [10] = assay: Reduction in IFN-gamma/TNFalpha-induced NO production in mouse J774A.1 cells pretreated at 50 uM measured for 24 hrs by Griess reaction relative to vehicle treated control; type: functional; summary of the method: as §2
MB49-I [11] = assay: Antiproliferative activity against mouse MB49-I cells assessed as induction of IFN-gamma/TNFalpha-induced loss of cell viability at 10 uM after 24 hrs by MTT assay relative to control; type: functional, cell-based
Summary of the method: (§6)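 MB49-I cells plated at 5 × 10³ per well and cultured 24 h. Pretreated 3 h with DMSO or compound at 0–50 μM, then incubated 24 h with or without IFNγ plus TNFα. MTT added for 3 h, solubilized overnight in 10% SDS/10 mM HCl, and absorbance read at 580 nm.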

MB49-I [12] = assay: (§7) Antiproliferative activity against mouse MB49-I cells assessed as induction of IFN-gamma/TNFalpha-induced loss of cell viability at 25 uM after 24 hrs by MTT assay relative to control; type: functional; summary of the method: as §6
MB49-I [13] = assay: (§8) Antiproliferative activity against mouse MB49-I cells assessed as induction of IFN-gamma/TNFalpha-induced loss of cell viability at 37.5 uM after 24 hrs by MTT assay relative to control; type: functional; summary of the method: as §6
MB49-I [14] = assay: (§9) Antiproliferative activity against mouse MB49-I cells assessed as induction of IFN-gamma/TNFalpha-induced loss of cell viability at 50 uM after 24 hrs by MTT assay relative to control; type: functional; summary of the method: as §6
[15] = as §1; type: functional; summary of the method: as §2
[16] = as §3; type: functional; summary of the method: as §2
[17] = Reduction in IFN-gamma-induced MHC2 expression in human THP1 cells assessed as fold decrease pretreated at 10 uM after 48 hrs by flow cytometry relative to vehicle treated control; type: functional, cell-based; conditions: THP-1; summary of the method: as §5
[18] = Reduction in IFN-gamma-induced CD40 expression in human THP1 cells assessed as fold decrease pretreated at 10 uM after 48 hrs by flow cytometry relative to vehicle treated control; type: functional, cell-based; conditions: THP-1; summary of the method: as §5
[19] = as §7; type: functional; summary of the method: as §6
[20] = as §8; type: functional; summary of the method: as §6
[21] = as §9; type: functional; summary of the method: as §6

For `CC(C)(C)OC(=O)NNC(=O)c1ccccc1`, the Activity (MB49-I [1]) was “inactive” and the Activity (MB49-I [2]) was “inactive”.

In the case of `Nc1ccc(C(=O)O)cc1`, the inhibition (MB49-I [1]) is reported as “inactive” and the inhibition (MB49-I [2]) is reported as “inactive”.

In the case of `NNC(=O)c1ccc(N2C(=O)C=CC2=O)cc1`, the inhibition at 10 µM (THP-1 [3]) is reported as 16%, the inhibition at 50 µM (THP-1 [4]) is reported as 66% and the inhibition at 10 µM (THP-1 [5]) is reported as 15%. The inhibition at 50 µM (THP-1 [6]) was 38%, the inhibition [7] was 43% and the inhibition [8] was 23%. The inhibition at 10 µM (J774.A1 [9]) was 24%, the inhibition at 50 µM (J774.A1 [10]) was 69% and the Activity (MB49-I [11]) was “inactive”. The inhibition (MB49-I [12]) was “inactive”, the inhibition (MB49-I [13]) was “inactive” and the inhibition (MB49-I [14]) was “inactive”. The inhibition at 10 µM [15] was 21% and the inhibition at 50 µM [16] was 72%.

Work on `CC(C)(C)OC(=O)NNC(=O)c1ccc(N2C(=O)C=CC2=O)cc1` yielded an inhibition at 10 µM (THP-1 [3]) of 38%, an inhibition at 50 µM (THP-1 [4]) of 71% and an inhibition at 10 µM (THP-1 [5]) of 64%. The inhibition at 50 µM (THP-1 [6]) was 85%, the inhibition [17] was 49% and the inhibition [18] was 87%. For the same compound, the inhibition at 10 µM (J774.A1 [9]) was 46%, the inhibition at 50 µM (J774.A1 [10]) was 91% and the Activity (MB49-I [11]) was “inactive”. It also gave an inhibition at 25 µM [19] of 19%, an inhibition at 37.5 µM [20] of 45% and an inhibition at 50 µM [21] of 50%. It also gave an inhibition at 10 µM [15] of 40% and an inhibition at 50 µM [16] of 81%.

With `O=C(O)/C=C\C(=O)Nc1ccc(C(=O)O)cc1` the inhibition (MB49-I [1]) was “inactive” and the inhibition (MB49-I [2]) was “inactive”.

In the case of `O=C1C=CC(=O)N1c1ccccc1`, the inhibition (MB49-I [1]) is reported as “inactive” and the inhibition (MB49-I [2]) is reported as “inactive”.

For `O=C1C=CC(=O)O1`, the inhibition (MB49-I [1]) was “inactive” and the inhibition (MB49-I [2]) was “inactive”.

For `O=C(O)/C=C\C(=O)Nc1ccccc1`, the inhibition (MB49-I [1]) was “inactive” and the inhibition (MB49-I [2]) was “inactive”.

For `O=C(O)c1ccc(N2C(=O)C=CC2=O)cc1`, the inhibition (MB49-I [1]) was “inactive” and the inhibition (MB49-I [2]) was “inactive”.
